Efflux pump inh = inhibitors of Candida efflux pumps in yeast, primary screen, S. cerevisiae, Nile Red, multiplex | S. cerevisiae Candida pump triplex | inhibition, % at 10 µM | 330,000 tested, 0.44% active;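 active means plate passing quality check with inhibition over a set limit, or well fluorescence over plate mean plus 4 SD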;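 further: Nile Red retained in pooled yeast measured as flow cytometry median fluorescence; 0% = buffer negative control and 100% = Enniatin B positive control; higher means more Nile Red kept so more efflux inhibition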
PolyA inh = polyadenylation inhibitors in yeast reporter cells, primary screen, luminescence, S. cerevisiae; 300,000 tested, 0.02% active; S. cerevisiae SKY197-pL101 polyadenylation reporter, beta-gal luminescence; efflux-impaired pdr1/pdr3 knockout yeast; score 100 = 6 SD above DMSO; activity score, % at 12 µM;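 active means lowest replicate activity score at least 50, where 100 means six control SD above control mean; inconclusive means lowest score under 50 but half or more replicates reach 50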;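 further: yeast exposed to compound for 9 h at 30 °C; higher score means more reporter readthrough which indicates perturbed polyadenylation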
T cruzi inh = inhibitors of intracellular T. cruzi growth, primary screen, luminescence, NIH3T3 host cells; T. cruzi beta-gal in NIH3T3, 90 h; inhibition, % (concentration not given with the values); 300,000 tested, 1.4% active; AID 1885, 2009;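 active means mean inhibition across valid replicates above about 55%, limit read from the data; inconclusive means mean below that limit but half or more replicates reach it; inactive means mean below it, under half of replicates reach it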;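 further: signal also drops with host cell toxicity which is not excluded here; 0% = plate median of DMSO wells and 100% = zero luminescence signal; higher percent means less beta-gal luminescence so fewer parasites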
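Incubation – ≥90 h infection period, 3 h prior cell attachment · System – NIH/3T3 fibroblasts plus reporter T. cruzi · Doses – compound pinned at 50 nL/well, DMSO · Read-out basis – percent inhibition of parasite-derived β-gal signal · Signal – luminescent β-galactosidase signal after 60 min lysis · Also added – 5000 T. cruzi trypomastigotes/well · Medium – Low-serum DMEM with 2% FBS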
AI-2 QS modul = Vibrio harveyi AI-2 quorum sensing modulators, primary screen, JMH597 strain, luminescence/OD600 ratio | Vibrio harveyi JMH597 AI-2 luminescence/OD600 ratio, 9 h; stronger effect = lower value; strain lacks LuxN and CqsS sensors; 0 = neutral-control median | activity change, % at 7.5 µM | 300,000 tested, 0.4% active; in the data active means activity change below about -75%, passing the limit was not always enough; inconclusive means no clear call, values can overlap the other calls;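 further: luminescence divided by OD600 gain over 9 h not by final OD600 alone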
HDAC3 inhib = HDAC3 deacetylase inhibitors, primary screen, biochemical, fluorescence, cell-free homogeneous; recombinant HDAC3, fluorogenic peptide/trypsin coupled; inhibition, % at 8.3 µM; 320,000 tested, 0.15% active; AID 2718, 2010; Histone deacetylase 3 (Homo sapiens), O15379; in the data active means inhibition above about 26%, passing the limit was not always enough; inconclusive means no clear call, values can overlap the other calls
Target sequence (O15379 whole entry, looked up): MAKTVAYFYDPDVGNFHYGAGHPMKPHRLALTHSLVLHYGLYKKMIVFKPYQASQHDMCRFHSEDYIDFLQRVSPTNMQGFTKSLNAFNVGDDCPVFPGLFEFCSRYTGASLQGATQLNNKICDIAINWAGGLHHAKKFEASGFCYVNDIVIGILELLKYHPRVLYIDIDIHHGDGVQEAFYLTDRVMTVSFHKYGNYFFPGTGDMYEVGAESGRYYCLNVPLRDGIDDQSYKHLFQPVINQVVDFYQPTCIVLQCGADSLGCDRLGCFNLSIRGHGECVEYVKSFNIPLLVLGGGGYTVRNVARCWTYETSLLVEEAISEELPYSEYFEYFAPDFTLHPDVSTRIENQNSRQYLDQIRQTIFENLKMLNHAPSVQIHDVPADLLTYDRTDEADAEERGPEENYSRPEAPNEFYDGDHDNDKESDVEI
The depositor's hits bear a star; ? = inconclusive; nt = no result shown; ! = a repeat was not active. Only some compounds are listed: those with a hit (about 2.2% of all), similar ones and a draw of the others.

SMILES	Efflux pump inh	PolyA inh	T cruzi inh	AI-2 QS modul	HDAC3 inhib
CCCCN(CC)c1nc(-c2ccncc2)nc2ccccc12	0	-3	54	1	4
CCCCCCCOC(=O)C[N+](C)(C)CCOC1CC2CCC1(C)C2(C)C (stereo not drawn)	nt	15	62*	55	nt
Clc1ccc(Cn2nnc(-c3ccccc3)n2)cc1	0	2	6	-81*	3
C=Cc1ccc(CSc2cc(C)nc3nc(C)nn23)cc1	0	5	-10	22	31*
CC1(C)CC(=O)C2=C(C1)NC(=S)C(C#N)C21CCCCC1 (stereo not drawn)	0	-8	20	8	39*
Cc1[nH]c2c(Cl)cccc2c(=O)c1CN1CCCCCC1	0	-8	57*	-5	nt
CC(=O)NCCC(=O)N1CCCC(N2CCN(c3cccc(Cl)c3)CC2)C1 (stereo not drawn)	0	-20	-6	15	3
CCOc1cc(CNCCN2CCOCC2)ccc1OCc1ccccc1Cl	0	-3	56*	16	-4
CCCC(NCC(O)COc1ccc(-c2ccccc2)cc1)c1ccccc1 (stereo not drawn)	0	-22	66*	11	14
CCC(C)NS(=O)(=O)c1ccc(NC(=O)C(Sc2ccccc2)c2ccccc2)cc1 (stereo not drawn)	0	10	58*	18	3
O=C(N/N=C/c1ccc(OC(F)F)cc1OC(F)F)NC1CCCCC1	0	-23	28	8	29*
Cc1ncc(CN2CCCC(CCC(=O)NCc3ccccc3F)C2)s1 (stereo not drawn)	0	-11	61*	5	-10
COc1ccc(-c2nc(NC(=O)c3[nH]c(C)c(C(C)=O)c3C)sc2C)cc1	0	7	39	16	-2
Cc1cc(C)nc(OC(C(=O)O)C(OCC(C)C)(c2ccccc2)c2ccccc2)n1 (stereo not drawn)	0	19	-3	11	15
CN(C)S(=O)(=O)c1cccc(NC(=O)CSc2cccc3cccnc23)c1	0	-12	60*	-15	-6
COc1ccc(NS(=O)(=O)c2ccc(N3CCCC3)c(NC(=S)Nc3cccc(S(=O)(=O)N(C)C)c3)c2)cc1	0	-9	8	7	-2
CC1CCC(C(C)C)C(OC(=O)C[n+]2cc(-c3ccc(Cl)cc3)n3c2CCC3)C1 (stereo not drawn)	0	-10	60*	50	3
Cc1c(O)cccc1C(=O)N[C@@H](CSc1ccccc1)[C@H](O)CN1C[C@H]2CCCC[C@H]2C[C@H]1C(=O)NC(C)(C)C	0	4	67*!	44	?
C=CCN=C1S/C(=C\N(C)C)C(=O)N1S(=O)(=O)c1ccc(C)cc1	0	nt	nt	nt	-3
COc1cccc(OC)c1C(=O)Nc1cc(C)nn1-c1nc2ccccc2[nH]1	0	-3	43	21	14
Oc1c(C(Nc2nccs2)c2ccc(C(F)(F)F)cc2)ccc2cccnc12 (stereo not drawn)	nt	8	52	?	nt
COc1ccc(C(C)=O)cc1COC(=O)CSCC(=O)Nc1ccc(C)cc1	0	13	-5	27	-1
CN(Cc1ccccc1)C(=O)COc1cccnc1[N+](=O)[O-]	0	-1	0	-48	7
CCOC(=O)c1c(C)[nH]c(C)c1C(=O)COC(=O)/C=C/c1ccco1	0	nt	nt	nt	12
CC(C)CCCCCCNC(=S)Nc1ccc(S(=O)(=O)N2CCOCC2)cc1	2	0	5	12	29*
SMILES	Efflux pump inh	PolyA inh	T cruzi inh	AI-2 QS modul	HDAC3 inhib
CCOC(=O)c1cccc(NC(=O)CC2Oc3ccccc3NC2=O)c1 (stereo not drawn)	0	0	-16	-1	10
Cc1ccc(C(c2cc(Br)ccc2O)N2CCSCC2)cc1 (stereo not drawn)	0	19	24	4	3
O=C(Nc1nc2ccccc2n1CCN1CCOCC1)c1cn(-c2ccccc2)nc1-c1ccccc1	0	-1	66*	11	-4
C=CCOc1ccc(/C=C2\SC(=S)N(NS(=O)(=O)c3ccccc3)C2=O)cc1	0	5	-5	-86*	6
COc1cc2cc(CN(CCc3cccc(C)c3)C(=S)NCCCN(C)C)c(=O)[nH]c2cc1OC	0	13	22	-13	-4
O=[N+]([O-])c1ccc(S(=O)(=O)NCC(c2ccco2)N2CCc3ccccc3C2)cc1 (stereo not drawn)	0	-4	61*	7	5
COc1cc(OC)cc(C(=O)N(CCCN2C(=O)c3cccc4cccc(c34)C2=O)c2cccc(OC)c2)c1	0	-12	9	-3	-4
CC[n+]1c(/C=C2/C=C(C)CC(C)C2)sc2ccccc21 (stereo not drawn)	0	-22	34	-2	1
Nc1nc(-c2ccccn2)nc(N)c1Cc1ccccc1F	0	-16	82*	84	7
c1cc2c3c(cccc3c1)NC1(CCC3(CC1)Nc1cccc4cccc(c14)N3)N2	0	6	59*	12	-32
CCC1(c2ccc(F)cc2)NC(=O)N(CC(=O)NCc2ccc(C)cc2)C1=O (stereo not drawn)	0	-1	-7	-78*	2
Cc1cccc2[nH]c(CCNC(=O)C3CCC(=O)N(CCc4cccc(F)c4)C3)nc12 (stereo not drawn)	0	15	-13	31	-1
Cc1[nH]c2ccccc2c1CCN(Cc1cccnc1)C(=S)NC(C)(C)C	0	18	49	9	5
CC(=O)c1c(C)[nH]c(C(=O)OCc2ccccc2F)c1C	0	-19	3	11	3
N#Cc1c(NC(=S)NC(=O)c2ccccc2)sc2c1CCCC2	0	4	14	3	-7
O=C(COc1nncc2ccccc12)NCCC1=CCCCC1	0	-2	0	-77*	1
FC(F)(F)c1cnc(Sc2nc3nccc(-c4ccc(Cl)cc4)n3n2)c(Cl)c1	-1	6	55*	-1	6
COc1cc(C(=O)NCC2(N(C)C)CCCCC2)ccc1OCc1ccccc1	0	-1	-6	6	1
CC(C)(c1ccccc1)c1ccc(OCCCN2CCNCC2)cc1	0	-13	64*	19	1
O=C(NS(=O)(=O)Nc1ccccn1)c1c[nH]c2ccccc12	0	10	2	7	-6
CCOC(=O)c1cnc2c(-c3ccccc3)c(-c3ccccc3)nn2c1C	0	-4	35	17	-16
Cc1ccc(NC(=O)c2ccccc2)cc1	0	1	-2	15	2
O/N=C/c1ccc2cccc(OCc3ccccc3)c2n1	0	-22	-7	-1	6
CC(C)=CCOc1c2ccoc2cc2oc(=O)ccc12	0	54*	3	7	-3
